In ChEMBL document CHEMBL1125248, “Synthesis and anticancer activity of various 3'-deoxy pyrimidine nucleoside analogues and crystal structure of 1-(3-deoxy-beta-D-threo-pentofuranosyl)cytosine” (1991):

Legend:
Assay type in all cases: functional
L1210 = experiment: Effective dose to inhibit the replication of L1210 cell line in vitro.; settings: Mus musculus, read-out: ED50 (the source's name)
In short: (§1)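 Murine L1210, P388 and S-180 cells grown as suspension cultures in Fischer's medium with 10% horse serum at 37 °C under 5% CO2. Various concentrations added to exponentially growing cells at 2 × 10⁴ cells/mL. Cells counted against drug-free controls after 24, 48 and 72 h. ED50 (50% inhibition of replication) estimated from dose-response curves of at least two independent experiments.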

CCRF S-180 = experiment: Effective dose to inhibit the replication of S180 cell line in vitro.; settings: Mus musculus, read-out: ED50 (the source's name); in short: as §1
CCRF-CEM = experiment: Inhibit the replication of CCRF-CEM cell line in vitro.; settings: Homo sapiens, read-out: ED50 (the source's name)
In short: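 Human CCRF-CEM lymphoblastic leukemia cells held in suspension in RPMI medium with 10% horse serum, 37 °C, humidified 5% CO2. Test agent at various concentrations added to exponential-phase cultures (2 × 10⁴ cells/mL). Cell numbers compared with untreated cultures at 24, 48 and 72 h. 50% replication-inhibiting concentration read from dose-response curves, at least two independent experiments.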

P388 = experiment: Effective dose to inhibit the replication of P388 cell line in vitro.; settings: Mus musculus, read-out: ED50 (the source's name); in short: as §1

EC50 (L1210) [µM] | EC50 (CCRF S-180) [µM] | EC50 (CCRF-CEM) [µM] | EC50 (P388) [µM] | SMILES
> 100 | > 100 | > 100 | > 100 | O=c1[nH]c(=O)n([C@@H]2O[C@H](CO)C[C@@H]2O)cc1I
> 100 | > 100 | > 100 | > 100 | Nc1nc(=O)n([C@@H]2O[C@H](CO)C[C@H]2O)cc1Br
50 | > 100 | > 100 | 25 | O=c1ccn([C@@H]2O[C@H](CO)C[C@H]2O)c(=O)[nH]1
> 100 | > 100 | > 100 | > 100 | O=c1[nH]c(=O)n([C@@H]2O[C@H](CO)C[C@H]2O)cc1Br
> 100 | > 100 | > 100 | > 100 | O=c1[nH]c(=O)n([C@@H]2O[C@H](CO)C[C@@H]2O)cc1Br
5 | 15 | 25 | 2.5 | Nc1ccn([C@@H]2O[C@H](CO)C[C@H]2O)c(=O)n1
> 100 | > 100 | > 100 | > 100 | Nc1nc(=O)n([C@@H]2O[C@H](CO)C[C@H]2O)cc1I
> 100 | > 100 | > 100 | > 100 | O=c1[nH]c(=O)n([C@@H]2O[C@H](CO)C[C@@H]2O)cc1Cl
> 100 | > 100 | > 100 | > 100 | O=c1ccn([C@@H]2O[C@H](CO)C[C@@H]2O)c(=O)[nH]1

Continued, compound first:

SMILES | EC50 (L1210) [µM] | EC50 (CCRF S-180) [µM] | EC50 (CCRF-CEM) [µM] | EC50 (P388) [µM]
Nc1ccn([C@@H]2O[C@H](CO)C[C@@H]2O)c(=O)n1 | 10 | 34 | 2 | 5
CC(=O)OC[C@@H]1C[C@H](OC(C)=O)[C@H](n2ccc(N)nc2=O)O1 | 20 | 30 | 1 | 10
Nc1ccn([C@@H]2O[C@H](CO)[C@@H](O)[C@@H]2O)c(=O)n1 [CYTARABINE] | 0.05 | 0.2 | 0.005 | 0.02
CC(=O)Nc1ccn([C@@H]2O[C@H](CO)C[C@@H]2OC(C)=O)c(=O)n1 | > 100 | > 100 | > 100 | > 100
CC(=O)O[C@H]1C[C@@H](CO)O[C@H]1n1ccc(N)nc1=O | 5 | 20 | 3 | 2
CC(=O)OC[C@@H]1C[C@H](O)[C@H](n2ccc(N)nc2=O)O1 | 3 | 13 | 0.4 | 3
CC(=O)Nc1ccn([C@@H]2O[C@H](COC(C)=O)C[C@@H]2OC(C)=O)c(=O)n1 | > 100 | > 100 | 23 | > 100
